ChEMBL document CHEMBL1122708, “Preparation and antibacterial activities of new 1,2,3-diazaborine derivatives and analogues” (1984)
Values after ≈ are worked out from the molar mass of the structure shown.

Legend:
Escherichia coli [1] = assay: Minimum inhibitory concentration of compound against Escherichia coli delta 120; format: functional
Neisseria gonorrhoeae [2] = assay: Minimum inhibitory concentration of compound against Neisseria gonorrhoeae W2; format: functional
In short: (§1)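 Agar dilution on Kellogg agar, 10⁶ colony forming units, incubated 20 h at 36 °C in 5% CO₂; MIC is the lowest concentration giving no visible growth.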

Salmonella typhimurium = assay: Minimum inhibitory concentration of compound against Salmonella Typhimurium delta 119; format: functional, Salmonella enterica subsp. enterica serovar Typhimurium; details: Salmonella enterica
Klebsiella pneumoniae = assay: Minimum inhibitory concentration of compound against Klebsiella pneumoniae delta 217; format: functional
Proteus mirabilis = assay: Minimum inhibitory concentration against Proteus mirabilis delta 89; format: functional
Escherichia coli [3] = assay: Antibacterial activity againist Escherichia coli 120 infected NMRI mice after peroral administration; format: functional; details: po
In short: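 ED50 in NMRI mice infected intraperitoneally with E. coli 120; compound given orally immediately and 5 h after infection.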

Klebsiella aerogenes = assay: Minimum inhibitory concentration of compound against Enterobacter aerogenes delta 220; format: functional
Neisseria gonorrhoeae [4] = assay: Minimum inhibitory concentration of compound against Neisseria gonorrhoeae AS 7720; format: functional; in short: as §1
Escherichia coli [5] = assay: Antibacterial activity againist Escherichia coli 120 infected NMRI mice after subcutaneous administration; format: functional; details: sc
In short: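 ED50 in NMRI mice infected intraperitoneally with E. coli 120; compound given subcutaneously immediately and 5 h after infection.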

| MIC (Escherichia coli [1]) [µg/mL] | MIC (Neisseria gonorrhoeae [2]) [µg/mL] | MIC (Salmonella typhimurium) [µg/mL] | MIC (Klebsiella pneumoniae) [µg/mL] | MIC (Proteus mirabilis) [µg/mL] | MIC (Klebsiella aerogenes) [µg/mL] | MIC (Neisseria gonorrhoeae [4]) [µg/mL] | SMILES | ED50 (Escherichia coli [3]) [mg/kg] | ED50 (Escherichia coli [5]) [mg/kg] |
| --- | --- | --- | --- | --- | --- | --- | --- | --- | --- |
| 10 (≈ 34.9 µM) | 2 (≈ 6.98 µM) | 3.12 (≈ 10.9 µM) | 1.56 (≈ 5.44 µM) | 2.5 (≈ 8.72 µM) | 25 (≈ 87.2 µM) | 2 (≈ 6.98 µM) | CCCS(=O)(=O)N1N=Cc2cc(Cl)ccc2B1O | 14 | – |
| 6.25 (≈ 16.2 µM) | 2 (≈ 5.19 µM) | 3.12 (≈ 8.1 µM) | 1.56 (≈ 4.05 µM) | 1.56 (≈ 4.05 µM) | 25 (≈ 64.9 µM) | 0.5 (≈ 1.3 µM) | Cc1ccc(S(=O)(=O)N2N=Cc3sc(Br)cc3B2O)cc1 | ~15 | – |
| 25 (≈ 105 µM) | > 8 | 12.5 (≈ 52.5 µM) | 6.25 (≈ 26.3 µM) | 25 (≈ 105 µM) | > 50 | > 8 | Cc1ccc2c(c1)C=NN(S(C)(=O)=O)B2O | 42 | – |
| 50 (≈ 141 µM) | 1 (≈ 2.82 µM) | 6.25 (≈ 17.6 µM) | 3.12 (≈ 8.8 µM) | 1.56 (≈ 4.4 µM) | 50 (≈ 141 µM) | 1 (≈ 2.82 µM) | Cc1ccc(S(=O)(=O)N2N=Cc3cc(C)sc3B2O)c(Cl)c1 | 25 | – |
| 50 (≈ 165 µM) | > 8 | 12.5 (≈ 41.4 µM) | 50 (≈ 165 µM) | 50 (≈ 165 µM) | > 50 | > 8 | O=S(=O)(c1ccccc1)N1N=Cc2ccc(O)cc2B1O | 100 | – |
| 50 (≈ 132 µM) | 8 (≈ 21.1 µM) | 6.25 (≈ 16.5 µM) | 6.25 (≈ 16.5 µM) | 12.5 (≈ 33 µM) | > 50 | 2 (≈ 5.28 µM) | Cc1ccc(S(=O)(=O)N2N=Cc3ccc(Br)cc3B2O)cc1 | ~30 | – |
| 3.12 (≈ 8.41 µM) | 2 (≈ 5.39 µM) | 0.78 (≈ 2.1 µM) | 0.78 (≈ 2.1 µM) | 1.56 (≈ 4.2 µM) | 12.5 (≈ 33.7 µM) | 1 (≈ 2.7 µM) | O=S(=O)(c1ccccc1)N1N=Cc2sc(Br)cc2B1O | ~20 | – |
| > 50 | 8 (≈ 22.8 µM) | > 50 | 25 (≈ 71.4 µM) | 3.12 (≈ 8.91 µM) | > 50 | 2 (≈ 5.71 µM) | Cc1ccc(S(=O)(=O)N2N=Cc3c(ccc4ccccc34)B2O)cc1 | > 100 | – |
| 25 (≈ 73.4 µM) | 1 (≈ 2.94 µM) | 5 (≈ 14.7 µM) | 2.5 (≈ 7.34 µM) | 1.56 (≈ 4.58 µM) | 50 (≈ 147 µM) | 1 (≈ 2.94 µM) | Cc1ccc(S(=O)(=O)N2N=Cc3sc(Cl)cc3B2O)cc1 | 28 | – |
| > 50 | > 8 | > 50 | > 50 | > 50 | > 50 | > 8 | CS(=O)(=O)N1N=Cc2sccc2B1O | 113 | – |
| 25 (≈ 78.1 µM) | 0.5 (≈ 1.56 µM) | 6.25 (≈ 19.5 µM) | 0.78 (≈ 2.44 µM) | 1.56 (≈ 4.87 µM) | 50 (≈ 156 µM) | 0.5 (≈ 1.56 µM) | Cc1cc2c(s1)C=NN(S(=O)(=O)c1ccccc1C)B2O | 50 | – |
| 25 (≈ 78.6 µM) | 8 (≈ 25.1 µM) | 6.25 (≈ 19.6 µM) | 6.25 (≈ 19.6 µM) | 6.25 (≈ 19.6 µM) | > 50 | 2 (≈ 6.29 µM) | Cc1ccc(S(=O)(=O)N2N=Cc3cc(F)ccc3B2O)cc1 | ~25 | – |
| 50 (≈ 108 µM) | 1 (≈ 2.16 µM) | 3.12 (≈ 6.75 µM) | 3.12 (≈ 6.75 µM) | 6.25 (≈ 13.5 µM) | 25 (≈ 54 µM) | 1 (≈ 2.16 µM) | CC(=O)Nc1ccc(S(=O)(=O)N2N=Cc3sc(Br)cc3B2O)c(Cl)c1 | 208 | – |
| 25 (≈ 58.4 µM) | 1 (≈ 2.34 µM) | 3.12 (≈ 7.29 µM) | 3.12 (≈ 7.29 µM) | 3.12 (≈ 7.29 µM) | 25 (≈ 58.4 µM) | 1 (≈ 2.34 µM) | CC(=O)Nc1ccc(S(=O)(=O)N2N=Cc3sc(Br)cc3B2O)cc1 | 55 | – |
| > 50 | – | > 50 | > 50 | > 50 | > 50 | – | Cc1ccc(S(=O)(=O)N2N=Cc3cc(N4CCCC4)ccc3B2O)cc1 | – | > 300 |
